According to ChEMBL document CHEMBL2157880, “Synthesis, antimycobacterial and antibacterial activity of ciprofloxacin derivatives containing a N-substituted benzyl moiety” (2012):

Experiments:
Format in all cases: functional
Staphylococcus aureus [1] = assay: Antibacterial activity against methicillin-sensitive Staphylococcus aureus 10-14 after 18 to 24 hrs by NCCLS method
Summary of the method: (§1)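 Standard NCCLS (M100-S11) MIC testing against Gram-positive and Gram-negative strains. Plates were incubated at 35 °C for 18–24 h. The MIC was read as the lowest concentration giving complete inhibition of visible bacterial growth.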

Streptococcus pneumoniae [2] = assay: Antibacterial activity against Streptococcus pneumoniae 10-6 after 18 to 24 hrs by NCCLS method; summary of the method: as §1
Staphylococcus aureus [3] = assay: Antibacterial activity against methicillin-resistant Staphylococcus aureus 10-13 after 18 to 24 hrs by NCCLS method
Summary of the method: (§2)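 Incubated at 35 °C for 18–24 h under NCCLS (M100-S11) standards. MIC was read as the lowest concentration giving complete inhibition of visible bacterial growth.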

[4] = tested on: Staphylococcus epidermidis; assay: Antibacterial activity against methicillin-resistant Staphylococcus epidermidis 10-13 after 18 to 24 hrs by NCCLS method; summary of the method: as §2
Escherichia coli [5] = assay: Antibacterial activity against extended spectrum beta-lactamases producing Escherichia coli 10-4 after 18 to 24 hrs by NCCLS method; summary of the method: as §1
Staphylococcus aureus [6] = assay: Ratio of compound MIC to ciprofloxacin MIC for methicillin-sensitive Staphylococcus aureus 10-13
[7] = tested on: Staphylococcus epidermidis; assay: Ratio of compound MIC to ciprofloxacin MIC for methicillin-sensitive Staphylococcus epidermidis 10-11
[8] = tested on: Mycobacterium tuberculosis; assay: Antimycobacterial activity against Mycobacterium tuberculosis H37Rv ATCC 27294 by microplate alamar blue assay
Summary of the method: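 Microplate Alamar Blue fluorescence assay on strain H37Rv ATCC 27294. MIC was the lowest concentration cutting fluorescence by ≥90% against the mean of replicate bacterium-only controls.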

Escherichia coli [9] = assay: Antibacterial activity against extended spectrum beta-lactamases producing Escherichia coli 10-3 after 18 to 24 hrs by NCCLS method; summary of the method: as §1
Enterococcus faecalis [10] = assay: Antibacterial activity against Enterococcus faecalis 10-5 after 18 to 24 hrs by NCCLS method; summary of the method: as §1
Klebsiella pneumoniae [11] = assay: Antibacterial activity against Klebsiella pneumoniae 10-3 after 18 to 24 hrs by NCCLS method; summary of the method: as §1
Streptococcus pneumoniae [12] = assay: Antibacterial activity against Streptococcus pneumoniae 10-1 after 18 to 24 hrs by NCCLS method; summary of the method: as §1
Staphylococcus aureus [13] = assay: Ratio of compound MIC to ciprofloxacin MIC for methicillin-sensitive Staphylococcus aureus 10-11
Staphylococcus aureus [14] = assay: Ratio of compound MIC to ciprofloxacin MIC for Staphylococcus aureus ATCC 2592
Enterococcus faecalis [15] = assay: Ratio of compound MIC to ciprofloxacin MIC for Enterococcus faecalis 10-5
Enterococcus faecium [16] = assay: Antibacterial activity against Enterococcus faecium 10-9 after 18 to 24 hrs by NCCLS method; summary of the method: as §1
Streptococcus pneumoniae [17] = assay: Ratio of compound MIC to ciprofloxacin MIC for Streptococcus pneumoniae 10-1
Enterococcus faecalis [18] = assay: Antibacterial activity against Enterococcus faecalis 10-7 after 18 to 24 hrs by NCCLS method; summary of the method: as §1
Klebsiella pneumoniae [19] = assay: Antibacterial activity against extended spectrum beta-lactamases producing Klebsiella pneumoniae 10-1 after 18 to 24 hrs by NCCLS method; summary of the method: as §1
Escherichia coli [20] = assay: Antibacterial activity against Escherichia coli ATCC 25922 after 18 to 24 hrs by NCCLS method; summary of the method: as §1
Streptococcus pneumoniae [21] = assay: Ratio of compound MIC to ciprofloxacin MIC for Streptococcus pneumoniae 10-6
Enterococcus faecium [22] = assay: Ratio of compound MIC to ciprofloxacin MIC for Enterococcus faecium 10-6
Enterococcus faecium [23] = assay: Ratio of compound MIC to ciprofloxacin MIC for Enterococcus faecium 10-9
[24] = tested on: Staphylococcus epidermidis; assay: Antibacterial activity against methicillin-resistant Staphylococcus epidermidis 10-10 after 18 to 24 hrs by NCCLS method; summary of the method: as §2
Pseudomonas aeruginosa [25] = assay: Antibacterial activity against Pseudomonas aeruginosa 10-12 after 18 to 24 hrs by NCCLS method; summary of the method: as §1
Enterococcus faecalis [26] = assay: Antibacterial activity against Enterococcus faecalis 10-6 after 18 to 24 hrs by NCCLS method; summary of the method: as §1
Staphylococcus aureus [27] = assay: Antibacterial activity against methicillin-sensitive Staphylococcus aureus 10-13 after 18 to 24 hrs by NCCLS method; summary of the method: as §1
Pseudomonas aeruginosa [28] = assay: Antibacterial activity against Pseudomonas aeruginosa 10-9 after 18 to 24 hrs by NCCLS method; summary of the method: as §1
Escherichia coli [29] = assay: Antibacterial activity against Escherichia coli 10-1 after 18 to 24 hrs by NCCLS method; summary of the method: as §1
Enterococcus faecium [30] = assay: Antibacterial activity against Enterococcus faecium 10-6 after 18 to 24 hrs by NCCLS method; summary of the method: as §1
Pseudomonas aeruginosa [31] = assay: Antibacterial activity against Pseudomonas aeruginosa 10-5 after 18 to 24 hrs by NCCLS method; summary of the method: as §1
[32] = tested on: Staphylococcus epidermidis; assay: Ratio of compound MIC to ciprofloxacin MIC for methicillin-sensitive Staphylococcus epidermidis 10-15
Pseudomonas aeruginosa [33] = assay: Antibacterial activity against Pseudomonas aeruginosa 10-18 after 18 to 24 hrs by NCCLS method; summary of the method: as §1
Klebsiella pneumoniae [34] = assay: Antibacterial activity against Klebsiella pneumoniae 10-4 after 18 to 24 hrs by NCCLS method; summary of the method: as §1
Escherichia coli [35] = assay: Antibacterial activity against extended spectrum beta-lactamases producing Escherichia coli 10-2 after 18 to 24 hrs by NCCLS method; summary of the method: as §1
Staphylococcus aureus [36] = assay: Antibacterial activity against methicillin-resistant Staphylococcus aureus 10-11 after 18 to 24 hrs by NCCLS method; summary of the method: as §2
[37] = tested on: Staphylococcus epidermidis; assay: Antibacterial activity against methicillin-sensitive Staphylococcus epidermidis 10-15 after 18 to 24 hrs by NCCLS method; summary of the method: as §2
Staphylococcus aureus [38] = assay: Ratio of compound MIC to ciprofloxacin MIC for methicillin-sensitive Staphylococcus aureus 10-14
Escherichia coli [39] = assay: Antibacterial activity against Escherichia coli 10-3 after 18 to 24 hrs by NCCLS method; summary of the method: as §1
Staphylococcus aureus [40] = assay: Antibacterial activity against methicillin-sensitive Staphylococcus aureus 10-11 after 18 to 24 hrs by NCCLS method; summary of the method: as §1
Pseudomonas aeruginosa [41] = assay: Antibacterial activity against Pseudomonas aeruginosa 10-20 after 18 to 24 hrs by NCCLS method; summary of the method: as §1
Staphylococcus aureus [42] = assay: Antibacterial activity against Staphylococcus aureus ATCC 2592 after 18 to 24 hrs by NCCLS method; summary of the method: as §1
Klebsiella pneumoniae [43] = assay: Antibacterial activity against Klebsiella pneumoniae 10-2 after 18 to 24 hrs by NCCLS method; summary of the method: as §1
Klebsiella pneumoniae [44] = assay: Antibacterial activity against extended spectrum beta-lactamases producing Klebsiella pneumoniae 10-2 after 18 to 24 hrs by NCCLS method; summary of the method: as §1
Escherichia coli [45] = assay: Antibacterial activity against Escherichia coli 10-2 after 18 to 24 hrs by NCCLS method; summary of the method: as §1
Enterococcus faecalis [46] = assay: Ratio of compound MIC to ciprofloxacin MIC for Enterococcus faecalis 10-6
Staphylococcus aureus [47] = assay: Antibacterial activity against methicillin-resistant Staphylococcus aureus 10-15 after 18 to 24 hrs by NCCLS method; summary of the method: as §2
Klebsiella pneumoniae [48] = assay: Antibacterial activity against extended spectrum beta-lactamases producing Klebsiella pneumoniae 10-3 after 18 to 24 hrs by NCCLS method; summary of the method: as §1
[49] = tested on: Staphylococcus epidermidis; assay: Antibacterial activity against methicillin-sensitive Staphylococcus epidermidis 10-11 after 18 to 24 hrs by NCCLS method; summary of the method: as §1
Pseudomonas aeruginosa [50] = assay: Antibacterial activity against Pseudomonas aeruginosa 10-15 after 18 to 24 hrs by NCCLS method; summary of the method: as §1
Enterococcus faecalis [51] = assay: Ratio of compound MIC to ciprofloxacin MIC for Enterococcus faecalis 10-7

COc1ccc(CN2CCN(c3cc4c(cc3F)c(=O)c(C(=O)O)cn4C3CC3)CC2)cc1
4 µg/mL: MIC (Enterococcus faecalis [10]) | MIC (Klebsiella pneumoniae [11]) | MIC (Pseudomonas aeruginosa [28]) | MIC (Pseudomonas aeruginosa [31]) | MIC (Pseudomonas aeruginosa [33]) | MIC (Pseudomonas aeruginosa [41]) | MIC (Staphylococcus aureus [47])
2 µg/mL: MIC (Pseudomonas aeruginosa [25]) | MIC (Pseudomonas aeruginosa [50])
16 µg/mL: MIC (Streptococcus pneumoniae [2]) | MIC (Staphylococcus aureus [3]) | MIC (Enterococcus faecium [16]) | MIC (Staphylococcus aureus [36])
0.5 µg/mL: MIC [49]
32 µg/mL: MIC (Enterococcus faecalis [26])
2: Ratio (Staphylococcus aureus [6]) | Ratio [7] | Ratio (Staphylococcus aureus [13]) | Ratio (Staphylococcus aureus [14]) | Ratio (Enterococcus faecalis [15]) | Ratio (Streptococcus pneumoniae [17]) | Ratio (Streptococcus pneumoniae [21]) | Ratio (Enterococcus faecium [22]) | Ratio (Enterococcus faecium [23]) | Ratio [32] | Ratio (Staphylococcus aureus [38]) | Ratio (Enterococcus faecalis [46]) | Ratio (Enterococcus faecalis [51])
8 µg/mL: MIC [4] | MIC (Escherichia coli [5]) | MIC (Enterococcus faecalis [18]) | MIC [24] | MIC [37] | MIC (Escherichia coli [39]) | MIC (Escherichia coli [45])
0.25 µg/mL: MIC (Staphylococcus aureus [1]) | MIC (Staphylococcus aureus [27])
> 128 µg/mL: MIC (Escherichia coli [9]) | MIC (Klebsiella pneumoniae [19]) | MIC (Escherichia coli [29]) | MIC (Klebsiella pneumoniae [34]) | MIC (Escherichia coli [35]) | MIC (Klebsiella pneumoniae [43]) | MIC (Klebsiella pneumoniae [44]) | MIC (Klebsiella pneumoniae [48])
0.06 µg/mL: MIC (Staphylococcus aureus [42])
0.125 µg/mL: MIC (Escherichia coli [20]) | MIC (Staphylococcus aureus [40])
1 µg/mL: MIC [8] | MIC (Streptococcus pneumoniae [12]) | MIC (Enterococcus faecium [30])

O=C(O)c1cn(C2CC2)c2cc(N3CCN(Cc4ccc5c(c4)OCO5)CC3)c(F)cc2c1=O
0.5 µg/mL: MIC (Staphylococcus aureus [40])
1 µg/mL: MIC (Staphylococcus aureus [1]) | MIC (Staphylococcus aureus [27])
32 µg/mL: MIC (Pseudomonas aeruginosa [25]) | MIC (Enterococcus faecalis [26]) | MIC (Staphylococcus aureus [36])
0.25 µg/mL: MIC (Escherichia coli [20]) | MIC (Staphylococcus aureus [42])
8 µg/mL: MIC (Klebsiella pneumoniae [11]) | MIC (Streptococcus pneumoniae [12]) | MIC (Enterococcus faecium [16]) | MIC (Enterococcus faecium [30]) | MIC (Pseudomonas aeruginosa [33])
> 128 µg/mL: MIC (Escherichia coli [9]) | MIC (Klebsiella pneumoniae [19]) | MIC (Escherichia coli [29]) | MIC (Klebsiella pneumoniae [34]) | MIC (Escherichia coli [35]) | MIC (Klebsiella pneumoniae [44]) | MIC (Klebsiella pneumoniae [48])
64 µg/mL: MIC (Staphylococcus aureus [3]) | MIC (Klebsiella pneumoniae [43])
2 µg/mL: MIC [8] | MIC [49]
16 µg/mL: MIC (Streptococcus pneumoniae [2]) | MIC [4] | MIC (Escherichia coli [5]) | MIC (Enterococcus faecalis [10]) | MIC (Enterococcus faecalis [18]) | MIC [24] | MIC (Pseudomonas aeruginosa [28]) | MIC (Pseudomonas aeruginosa [31]) | MIC [37] | MIC (Escherichia coli [39]) | MIC (Pseudomonas aeruginosa [41]) | MIC (Escherichia coli [45]) | MIC (Staphylococcus aureus [47]) | MIC (Pseudomonas aeruginosa [50])

COc1cc(CN2CCN(c3cc4c(cc3F)c(=O)c(C(=O)O)cn4C3CC3)CC2)c([N+](=O)[O-])cc1OC
2 µg/mL: MIC (Escherichia coli [20]) | MIC (Staphylococcus aureus [27]) | MIC [49]
1 µg/mL: MIC (Staphylococcus aureus [1]) | MIC (Staphylococcus aureus [40]) | MIC (Staphylococcus aureus [42])
64 µg/mL: MIC (Staphylococcus aureus [3]) | MIC (Enterococcus faecium [16]) | MIC (Staphylococcus aureus [36])
> 32 µg/mL: MIC [8]
128 µg/mL: MIC (Streptococcus pneumoniae [2]) | MIC (Enterococcus faecalis [26])
8 µg/mL: MIC (Klebsiella pneumoniae [11]) | MIC (Streptococcus pneumoniae [12]) | MIC (Pseudomonas aeruginosa [28]) | MIC (Enterococcus faecium [30]) | MIC (Pseudomonas aeruginosa [31]) | MIC (Pseudomonas aeruginosa [33]) | MIC (Escherichia coli [39]) | MIC (Escherichia coli [45]) | MIC (Pseudomonas aeruginosa [50])
> 128 µg/mL: MIC (Escherichia coli [5]) | MIC (Escherichia coli [9]) | MIC (Klebsiella pneumoniae [19]) | MIC (Escherichia coli [29]) | MIC (Klebsiella pneumoniae [34]) | MIC (Escherichia coli [35]) | MIC (Klebsiella pneumoniae [43]) | MIC (Klebsiella pneumoniae [44]) | MIC (Klebsiella pneumoniae [48])
16 µg/mL: MIC [4] | MIC (Enterococcus faecalis [10]) | MIC (Enterococcus faecalis [18]) | MIC [24] | MIC (Pseudomonas aeruginosa [25]) | MIC [37] | MIC (Staphylococcus aureus [47])
4 µg/mL: MIC (Pseudomonas aeruginosa [41])
